Laboratory results reported in PMC5800871 (European journal of medicinal chemistry, 2017).
Structures can show the parent of a compound that is named as a salt.

How the values were obtained:
CYP2C9 = CYP2C9 (Homo sapiens, UniProt P11712); assay: Cytochrome P450 inhibition assay, CYP2C9; format: in vitro ADME; details: CYP activity as % of control, 10 μM, human liver microsomes
[1] = Liver microsomal stability, dog; format: in vitro ADME; details: 1 μM, 0.5 mg/mL microsomal protein, NADPH, 37 °C
Outline: (§1)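 Liver microsomes (human pool of 150 donors; dog, rat, mouse) at 0.5 mg/mL protein in 100 mM phosphate buffer pH 7.4 with test compound at 1 μM final, 37 °C. Started with NADPH regeneration system and stopped with ice-cold acetonitrile at 0 and 30 min. Supernatant analysed by LC-MS/MS. Percent parent remaining from peak areas against the 0 min sample (100 %), stopped before NADPH addition.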

[2] = Liver microsomal stability, human; format: in vitro ADME; details: 1 μM, 0.5 mg/mL microsomal protein, NADPH, 37 °C
Outline: as §1

CYP 3A4 = assay: Cytochrome P450 inhibition assay, CYP3A4; format: in vitro ADME; details: CYP activity as % of control, 10 μM, human liver microsomes
[3] = Liver microsomal stability, rat; format: in vitro ADME; details: 1 μM, 0.5 mg/mL microsomal protein, NADPH, 37 °C
Outline: as §1

[4] = Liver microsomal stability, mouse; format: in vitro ADME; details: 1 μM, 0.5 mg/mL microsomal protein, NADPH, 37 °C
Outline: as §1

CYP2D6 = CYP2D6 (Homo sapiens, UniProt P10635); assay: Cytochrome P450 inhibition assay, CYP2D6; format: in vitro ADME; details: CYP activity as % of control, 10 μM, human liver microsomes
Chain of CYP2D6 (P10635 whole entry): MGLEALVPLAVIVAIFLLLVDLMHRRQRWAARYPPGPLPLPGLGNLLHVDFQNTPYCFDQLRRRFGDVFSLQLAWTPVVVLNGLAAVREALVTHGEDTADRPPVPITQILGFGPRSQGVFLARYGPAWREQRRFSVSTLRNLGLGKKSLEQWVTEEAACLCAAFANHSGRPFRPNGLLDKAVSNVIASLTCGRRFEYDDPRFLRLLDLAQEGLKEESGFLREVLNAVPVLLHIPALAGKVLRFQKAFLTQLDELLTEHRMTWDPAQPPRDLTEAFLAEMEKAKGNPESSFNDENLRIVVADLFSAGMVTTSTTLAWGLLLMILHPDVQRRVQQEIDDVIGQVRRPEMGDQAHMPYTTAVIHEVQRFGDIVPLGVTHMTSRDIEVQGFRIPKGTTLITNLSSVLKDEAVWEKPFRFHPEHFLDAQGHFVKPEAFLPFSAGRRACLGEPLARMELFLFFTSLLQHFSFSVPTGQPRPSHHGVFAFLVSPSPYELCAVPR

CYP2C19 = CYP2C19 (Homo sapiens, UniProt P33261); assay: Cytochrome P450 inhibition assay, CYP2C19; format: in vitro ADME; details: CYP activity as % of control, 10 μM, human liver microsomes
Chain of CYP2C19 (P33261 whole entry): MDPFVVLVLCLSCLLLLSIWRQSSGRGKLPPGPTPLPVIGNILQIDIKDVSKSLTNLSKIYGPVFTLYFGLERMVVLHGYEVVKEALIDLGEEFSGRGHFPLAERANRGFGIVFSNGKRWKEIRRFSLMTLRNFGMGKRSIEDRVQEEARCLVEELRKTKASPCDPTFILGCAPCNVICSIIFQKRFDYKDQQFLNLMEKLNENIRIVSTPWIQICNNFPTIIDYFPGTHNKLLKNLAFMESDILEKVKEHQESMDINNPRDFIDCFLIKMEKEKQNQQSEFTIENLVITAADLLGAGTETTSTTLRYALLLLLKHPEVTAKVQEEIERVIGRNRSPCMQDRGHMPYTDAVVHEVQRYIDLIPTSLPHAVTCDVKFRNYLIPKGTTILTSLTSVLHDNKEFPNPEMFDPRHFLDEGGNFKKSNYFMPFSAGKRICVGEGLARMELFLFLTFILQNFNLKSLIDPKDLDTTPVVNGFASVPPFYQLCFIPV

CYP1A2 = target: T1, CYP1A2 (Homo sapiens, UniProt P05177); assay: Cytochrome P450 inhibition assay, CYP1A2; format: in vitro ADME; details: CYP activity as % of control, 10 μM, human liver microsomes
T1 sequence (P05177 1-516): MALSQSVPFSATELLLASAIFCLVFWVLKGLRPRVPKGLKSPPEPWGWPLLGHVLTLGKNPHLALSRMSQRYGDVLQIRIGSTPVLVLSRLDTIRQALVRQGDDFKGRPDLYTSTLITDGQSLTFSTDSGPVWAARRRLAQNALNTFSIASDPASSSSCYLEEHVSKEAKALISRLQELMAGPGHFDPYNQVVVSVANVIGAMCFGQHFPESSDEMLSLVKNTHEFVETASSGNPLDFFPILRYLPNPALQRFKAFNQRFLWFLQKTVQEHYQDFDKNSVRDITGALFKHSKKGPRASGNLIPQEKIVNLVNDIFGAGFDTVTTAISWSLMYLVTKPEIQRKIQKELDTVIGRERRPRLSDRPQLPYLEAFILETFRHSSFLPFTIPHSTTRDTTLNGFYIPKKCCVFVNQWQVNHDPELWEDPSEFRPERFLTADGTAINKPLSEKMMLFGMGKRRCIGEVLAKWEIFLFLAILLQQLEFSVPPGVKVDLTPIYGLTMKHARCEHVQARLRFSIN

panel of 468 kinases = assay: KINOMEscan kinome selectivity profiling; format: binding; details: KINOMEscan at 1 μM; 7c 468 kinases, TAE684 353 kinases

Chain of CYP2C9 (P11712 whole entry): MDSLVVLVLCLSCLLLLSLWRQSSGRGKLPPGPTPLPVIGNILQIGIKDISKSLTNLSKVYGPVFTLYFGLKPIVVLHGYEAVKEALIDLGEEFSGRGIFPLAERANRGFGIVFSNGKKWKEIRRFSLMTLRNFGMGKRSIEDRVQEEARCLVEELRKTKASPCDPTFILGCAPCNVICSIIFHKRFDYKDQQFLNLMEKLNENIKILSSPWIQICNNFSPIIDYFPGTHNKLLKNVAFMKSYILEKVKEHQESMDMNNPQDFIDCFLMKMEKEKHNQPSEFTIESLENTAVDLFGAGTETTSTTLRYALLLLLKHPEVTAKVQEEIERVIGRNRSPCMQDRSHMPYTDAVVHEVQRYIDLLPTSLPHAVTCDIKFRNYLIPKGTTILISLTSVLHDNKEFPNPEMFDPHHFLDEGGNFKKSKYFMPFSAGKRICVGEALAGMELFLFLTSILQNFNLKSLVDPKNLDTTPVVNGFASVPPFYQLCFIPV

Compound	Cytochrome P450 inhibition (% of control) 2C9 (CYP2C9)	Liver microsomal stability (% remaining after 30 min) Dog [1] [% remaining after 30 min]	Liver microsomal stability (% remaining after 30 min) Human [2] [% remaining after 30 min]	Cytochrome P450 inhibition (% of control) 3A4 (CYP 3A4)	Liver microsomal stability (% remaining after 30 min) Rat [3] [% remaining after 30 min]	Liver microsomal stability (% remaining after 30 min) Mouse [4] [% remaining after 30 min]	Cytochrome P450 inhibition (% of control) 2D6 (CYP2D6)	Cytochrome P450 inhibition (% of control) 2C19 (CYP2C19)	Cytochrome P450 inhibition (% of control) 1A2 (CYP1A2)	S-score(1) (panel of 468 kinases)
C=CC(=O)Nc1cc(Nc2nccc(Nc3ccccc3S(=O)(=O)C(C)C)n2)c(OC)cc1N(C)CCN(C)C [Compound 7a, N-(2-((2-(Dimethylamino)ethyl)(methyl)amino)-5-((4-((2-(isopropylsulfonyl)phenyl)amino)pyrimidin-2-yl)amino)-4-methoxyphenyl)acrylamide]	90 % of control	48	5	40 % of control	22	8	67 % of control	87 % of control	80 % of control	–
C=CC(=O)Nc1cc(Nc2ncc(F)c(Nc3ccccc3S(=O)(=O)C(C)C)n2)c(OC)cc1N(C)CCN(C)C [Compound 7b, N-(2-((2-(Dimethylamino)ethyl)(methyl)amino)-5-((5-fluoro-4-((2-(isopropylsulfonyl)phenyl)amino)pyrimidin-2-yl)amino)-4-methoxyphenyl)acrylamide]	94 % of control	27	26	51 % of control	11	15	95 % of control	93 % of control	91 % of control	–
C=CC(=O)Nc1cc(Nc2ncc(I)c(Nc3ccccc3S(=O)(=O)C(C)C)n2)c(OC)cc1N(C)CCN(C)C [Compound 7d, N-(2-((2-(Dimethylamino)ethyl)(methyl)amino)-5-((5-iodo-4-((2-(isopropylsulfonyl)phenyl)amino)pyrimidin-2-yl)amino)-4-methoxyphenyl)acrylamide]	88 % of control	19	14	47 % of control	14	10	82 % of control	86 % of control	81 % of control	–
C=CC(=O)Nc1cc(Nc2nccc(Nc3ccccc3P(C)(C)=O)n2)c(OC)cc1N(C)CCN(C)C [Compound 7e, N-(2-((2-(Dimethylamino)ethyl)(methyl)amino)-5-((4-((2-(dimethylphosphoryl)phenyl)amino)pyrimidin-2-yl)amino)-4-methoxyphenyl)acrylamide trifluoroacetate salt]	90 % of control	73	70	89 % of control	78	76	87 % of control	>100 % of control	84 % of control	–
C=CC(=O)Nc1cc(Nc2ncc(F)c(Nc3ccccc3P(C)(C)=O)n2)c(OC)cc1N(C)CCN(C)C [Compound 7f, N-(2-((2-(Dimethylamino)ethyl)(methyl)amino)-5-((4-((2-(dimethylphosphoryl)phenyl)amino)-5-fluoropyrimidin-2-yl)amino)-4-methoxyphenyl)acrylamide trifluoroacetate salt]	>100 % of control	87	84	>100 % of control	87	80	>100 % of control	>100 % of control	>100 % of control	–
C=CC(=O)Nc1cc(Nc2ncc(Cl)c(Nc3ccccc3P(C)(C)=O)n2)c(OC)cc1N(C)CCN(C)C [Compound 7g, N-(5-((5-Chloro-4-((2-(dimethylphosphoryl)phenyl)amino)pyrimidin-2-yl)amino)-2-((2-(dimethylamino)ethyl)(methyl)amino)-4-methoxyphenyl)acrylamide trifluoroacetate salt]	>100 % of control	–	61	91 % of control	76	66	–	–	93 % of control	–
C=CC(=O)Nc1cc(Nc2ncc(I)c(Nc3ccccc3P(C)(C)=O)n2)c(OC)cc1N(C)CCN(C)C [Compound 7h, N-(2-((2-(Dimethylamino)ethyl)(methyl)amino)-5-((4-((2-(dimethylphosphoryl)phenyl)amino)-5-iodopyrimidin-2-yl)amino)-4-methoxyphenyl)acrylamide trifluoroacetate salt]	>100 % of control	–	65	88 % of control	81	–	–	–	91 % of control	–
C=CC(=O)Nc1cc(Nc2nccc(Nc3ccccc3S(=O)(=O)N(C)C)n2)c(OC)cc1N(C)CCN(C)C [Compound 7i, N-(2-((2-(Dimethylamino)ethyl)(methyl)amino)-5-((4-((2-(N,N-dimethylsulfamoyl)phenyl)amino)pyrimidin-2-yl)amino)-4-methoxyphenyl)acrylamide]	88 % of control	–	10	–	–	5	–	–	82 % of control	–
C=CC(=O)Nc1cc(Nc2ncc(F)c(Nc3ccccc3S(=O)(=O)N(C)C)n2)c(OC)cc1N(C)CCN(C)C [Compound 7j, N-(2-((2-(Dimethylamino)ethyl)(methyl)amino)-5-((4-((2-(N,N-dimethylsulfamoyl)phenyl)amino)-5-fluoropyrimidin-2-yl)amino)-4-methoxyphenyl)acrylamide]	–	–	–	–	7	10	>100 % of control	91 % of control	>100 % of control	–
C=CC(=O)Nc1cc(Nc2ncc(Cl)c(Nc3ccccc3S(=O)(=O)N(C)C)n2)c(OC)cc1N(C)CCN(C)C [Compound 7k, N-(5-((5-Chloro-4-((2-(N,N-dimethylsulfamoyl)phenyl)amino)pyrimidin-2-yl)amino)-2-((2-(dimethylamino)ethyl)(methyl)amino)-4-methoxyphenyl)acrylamide]	–	31	–	–	–	–	–	–	–	–
C=CC(=O)Nc1cc(Nc2ncc(I)c(Nc3ccccc3S(=O)(=O)N(C)C)n2)c(OC)cc1N(C)CCN(C)C [Compound 7l, N-(2-((2-(Dimethylamino)ethyl)(methyl)amino)-5-((4-((2-(N,N-dimethylsulfamoyl)phenyl)amino)-5-iodopyrimidin-2-yl)amino)-4-methoxyphenyl)acrylamide]	–	–	–	–	12	12	–	–	–	–
COc1cc(N2CCC(N3CCN(C)CC3)CC2)ccc1Nc1ncc(Cl)c(Nc2ccccc2S(=O)(=O)C(C)C)n1 [TAE684, reference compound]	–	–	–	–	–	–	–	–	–	0.37
